In PMC6911266 (Nature, 2019):
Positions count from the first letter of the chain named.

Columns and labels:
PfCRT 7G8 = target: T1, PfCRT 7G8 (Plasmodium falciparum, UniProt W7FI62); assay: Equilibrium dialysis binding, PfCRT variant in nanodiscs; settings: for Bmax, binding at pH 5.5 / Bmax, binding at pH 7.5: equilibrium dialysis
T1 sequence (W7FI62 1-424): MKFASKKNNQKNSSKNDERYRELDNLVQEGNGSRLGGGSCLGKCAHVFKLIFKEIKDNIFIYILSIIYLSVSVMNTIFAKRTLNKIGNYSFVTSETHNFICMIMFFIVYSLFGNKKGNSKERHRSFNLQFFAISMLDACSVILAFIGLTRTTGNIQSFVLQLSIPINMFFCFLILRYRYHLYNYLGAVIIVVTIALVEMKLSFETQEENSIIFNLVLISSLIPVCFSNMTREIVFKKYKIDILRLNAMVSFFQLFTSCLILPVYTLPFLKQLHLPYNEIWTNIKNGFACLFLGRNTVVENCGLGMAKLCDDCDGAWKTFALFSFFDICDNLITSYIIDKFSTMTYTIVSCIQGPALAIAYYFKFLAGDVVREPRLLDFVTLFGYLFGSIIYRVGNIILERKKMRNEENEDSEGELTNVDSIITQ

PfCRT 7G8+F145I = target: T2, PfCRT 7G8+F145I (Plasmodium falciparum, UniProt W7FI62, F145I); assay: as above; settings: for Bmax, binding at pH 5.5 / Bmax, binding at pH 7.5: equilibrium dialysis
T2 sequence (W7FI62 1-424 F145I): T1 sequence (W7FI62 1-424) with F145I

PfCRT 7G8+C350R = target: T3, PfCRT 7G8+C350R (Plasmodium falciparum, UniProt W7FI62, C350R); assay: Transport; format: biochemical; settings: for 1-min uptake, transport in proteoliposomes: 100 nM [3H]-drug, inwardly-directed pH gradient; for Vmax, transport in proteoliposomes: initial rates over 3 s, Michaelis-Menten fit; for transport activity (in words): proteoliposomes
T3 sequence (W7FI62 1-424 C350R): T1 sequence (W7FI62 1-424) with C350R

PfCRT WT (3D7) = target: T4, PfCRT WT (3D7) (Plasmodium falciparum, UniProt Q9N623); assay: Transport; format: biochemical; settings: for 1-min uptake, transport in proteoliposomes: 100 nM [3H]-drug, inwardly-directed pH gradient; for transport activity (in words): proteoliposomes
T4 sequence (Q9N623 1-424): T1 sequence (W7FI62 1-424) with S72C, T76K, S220A, D326N, L356I
How it was run: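 PfCRT proteoliposomes (40 ng protein per assay) are loaded with 100 mM KPi, pH 7.5, and 2 mM β-mercaptoethanol. They are diluted into 100 mM Tris/Mes, pH 5.5, giving an inward pH gradient, with 100 nM [3H]-CQ (5.45 Ci/mmol) or [3H]-PPQ (15 Ci/mmol) for 1 min. Filter mock uptake without liposomes and control-liposome uptake are subtracted. Data come from 2 independent experiments, each with 4 technical replicates.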

[1] = test system: P. falciparum 7G8^7G8+F145I parasite line; assay: [3H]-drug accumulation assay in cultured parasites; format: cell-based, Plasmodium falciparum; settings: 60 min, trophozoites
How it was run: (§1)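 Sorbitol-synchronized early trophozoites (24–26 h) were magnet-purified and resuspended in bicarbonate-free RPMI 1640 (25 mM HEPES, 10 mM glucose, 0.2 mM hypoxanthine, pH 7.4), counted by hemocytometer. They were mixed with an equal volume of radiolabelled drug (10 nM [3H]-CQ before mixing) for 1 h at 37°C, spun through dibutyl phthalate, then scintillation counted. CAR was internal/external drug, corrected for uninfected erythrocytes, per 10^6 cells at 75 fl; 4–6 assays in duplicate.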

[2] = test system: P. falciparum Dd2^Dd2 parasite line; assay: [3H]-drug accumulation assay in cultured parasites; format: cell-based, Plasmodium falciparum; settings: 60 min, trophozoites
How it was run: as §1

[3] = test system: P. falciparum Dd2^Dd2 parasite line; assay: Parasite drug susceptibility assay; format: cell-based, Plasmodium falciparum; settings: Plasmodium falciparum, DD2, 72 h
How it was run: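 Asynchronous asexual blood-stage parasites were seeded at 0.3% parasitemia and 1% hematocrit into 2-fold, 10-point test compound dilutions. Incubation was 72 h at 37°C under 5% O2/5% CO2/90% N2. Final parasitemia was read by flow cytometry. IC50 came from nonlinear regression, 4 independent assays in duplicate, with two-tailed Mann-Whitney U tests.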

[4] = binding at pH 5.5, equilibrium dialysis, pH 5.5
[5] = binding at pH 7.5, equilibrium dialysis, pH 7.5

| SMILES | Kd (PfCRT 7G8; [4]) [nM] | Kd (PfCRT 7G8; [5]) [nM] | Bmax, binding at pH 5.5 (PfCRT 7G8; pH 5.5) [mol CQ/mol PfCRT] | Bmax, binding at pH 7.5 (PfCRT 7G8; pH 7.5) [mol CQ/mol PfCRT] | Kd (PfCRT 7G8+F145I; [4]) [nM] | Kd (PfCRT 7G8+F145I; [5]) [nM] | Bmax, binding at pH 5.5 (PfCRT 7G8+F145I; pH 5.5) [mol CQ/mol PfCRT] | Bmax, binding at pH 7.5 (PfCRT 7G8+F145I; pH 7.5) [mol CQ/mol PfCRT] | 1-min uptake, transport in proteoliposomes (PfCRT 7G8+C350R) [nmol/mg] | Vmax, transport in proteoliposomes (PfCRT 7G8+C350R) [nmol/mg/min] | transport activity (in words) (PfCRT 7G8+C350R) | 1-min uptake, transport in proteoliposomes (PfCRT WT (3D7)) [nmol/mg] | transport activity (in words) (PfCRT WT (3D7)) | [3H]-CQ CAR (cellular accumulation ratio) ([1]; 5 nM [3H]-CQ) | [3H]-CQ CAR (cellular accumulation ratio) ([2]; 5 nM [3H]-CQ) | IC50 [3] [nM] | fold increase in Kd compared with 7G8 parental isoform (PfCRT 7G8+F145I; pH 5.5) | [3H]-PPQ CAR (cellular accumulation ratio) ([1]; 20 nM [3H]-PPQ) | [3H]-PPQ CAR (cellular accumulation ratio) ([2]; 20 nM [3H]-PPQ) |
| --- | --- | --- | --- | --- | --- | --- | --- | --- | --- | --- | --- | --- | --- | --- | --- | --- | --- | --- | --- |
| CCN(CC)CCCC(C)Nc1ccnc2cc(Cl)ccc12 (stereo not drawn) [CQ, chloroquine] | 210 ± 60 | 280 ± 60 | 0.40 ± 0.03 | 0.38 ± 0.02 | 240 ± 60 | 290 ± 50 | 0.39 ± 0.03 | 0.43 ± 0.02 | 0.80 ± 0.21 | 17.97 ± 0.87 | reduced uptake | 0.58 ± 0.08 | minimal uptake | 388.4 ± 38.9 | 26.3 ± 2.9 | 143 ± 21.8 | – | – | – |
| Clc1ccc2c(N3CCN(CCCN4CCN(c5ccnc6cc(Cl)ccc56)CC4)CC3)ccnc2c1 [PPQ, piperaquine] | 90 ± 20 | 220 ± 40 | 0.40 ± 0.01 | 0.40 ± 0.02 | 220 ± 30 | 260 ± 30 | 0.38 ± 0.01 | 0.42 ± 0.01 | 0.82 ± 0.07 | 153.00 ± 3.10 | substantially increased | 0.51 ± 0.04 | Minimal | – | – | 18.3 ± 1.9 | ~ 2 fold | 1125.6 ± 59.6 | 1861.3 ± 91.8 |
